Screens as filed in PubChem.
The entries come from a sample that favours hits as a whole.
ROMK mod = modulates human ROMK potassium channel activity | P48048 | Tet-inducible ROMK, thallium flux fluorescence; actives lie on both sides | B-score at 10 µM | 130,000 tested, 2% active | AID 1918;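 active means signal ratio slope over the read window, or its plate-corrected B-score, at least 3 SD from the plate mean, either direction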;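 further: B-score of the F/F0 ratio slope over 7 to 12 s after thallium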
Target sequence (P48048 whole entry, looked up): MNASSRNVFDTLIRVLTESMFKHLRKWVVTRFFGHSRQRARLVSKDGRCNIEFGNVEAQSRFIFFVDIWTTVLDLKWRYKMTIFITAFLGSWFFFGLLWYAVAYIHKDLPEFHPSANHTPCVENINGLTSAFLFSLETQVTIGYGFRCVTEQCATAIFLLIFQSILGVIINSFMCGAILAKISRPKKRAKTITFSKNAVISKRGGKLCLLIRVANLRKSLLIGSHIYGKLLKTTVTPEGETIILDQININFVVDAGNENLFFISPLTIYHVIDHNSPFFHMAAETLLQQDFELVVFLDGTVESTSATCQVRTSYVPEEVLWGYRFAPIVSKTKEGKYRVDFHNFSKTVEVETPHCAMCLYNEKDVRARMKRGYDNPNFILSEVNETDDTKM
Pf gametocyte = kills late stage P. falciparum gametocytes; P. falciparum stage V gametocytes, ATP luminescence, 24 h; inhibition, % at 10.9 µM; 150,000 tested, 0.065% active;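 active means inhibition above the mean plus 3 SD of compounds within the control limits, set per campaign, cut at about 38% in these data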;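 further: 0% = DMSO wells and 100% = medium only without gametocytes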
Calb biofilm kill = mixtures killing C. albicans biofilm | C. albicans biofilm persisters + clotrimazole, fluorescence viability; primary screen in compound mixtures of four per well | inhibition, % at 7.6 µM | 120,000 tested, 0.02% active;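 active means inhibition above 30.3% in the primary screen of four-compound pools, then above 30% when the compound was retested; inconclusive means passed the primary limit but could not be retested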;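 further: compounds exposed to preformed 24 h biofilms for 48 h; 0% = untreated biofilm control and 100% = clotrimazole plus chlorhexidine kill blank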
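Test system: C. albicans biofilms. Buffer or medium: RPMI/MOPS medium, pH 7.0. Timing: 48 h compound exposure at 37 °C. Technique: Alamar Blue fluorescence. Evaluation: percent inhibition of biofilm viability.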
ROMK hit retest = retested hit modulating human ROMK potassium channel | ROMK thallium flux, fluorescence ratio; active compounds read low | shares compounds with ROMK mod | 3,000 tested, 54% active | normalized thallium flux (F/F0 slope) at 10 µM;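 active means Flux at 10 µM at least 3 SD below or above vehicle control mean in one or both replicates; inconclusive means no clear call, values can overlap the other calls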
The depositor's hits bear a star; ? = inconclusive; . = no result shown.

SMILES | ROMK mod | Pf gametocyte | Calb biofilm kill | ROMK hit retest
N#Cc1sc2nc3c(cc2c1N)CCCC3 | 2.8 | . | 6 | 0.1*
CCOC(=O)NC(Nc1ccc(C)cn1)(C(F)(F)F)C(F)(F)F | 0.045 | -15 | . | .
CCCCOc1c(Br)cc(/C=N/O)cc1OCC | -0.86 | . | 9 | .
CNC(=O)c1nnsc1S(=O)c1ccc(Cl)cc1 (centres undefined) | -8.8* | -49 | 6 | 0.049*
CCCc1cc(=O)[nH]c(SCC(=O)N2CCN(S(=O)(=O)c3ccccc3)CC2)n1 | 0.69 | -15 | 5 | .
NC(=O)c1ccccc1NC(=O)CCc1ccccc1 | . | . | . | 0.087
CCC[C@@H]1CCCC/C=C\CCCC(=O)OCCN1C(=O)OC(C)(C)C | . | 14 | . | .
O=C(Nc1ccccc1Cl)c1csc(-c2cccnc2)n1 | 5.2* | 5 | 30 | 0.1*
Cc1ccc(S(=O)(=O)N2CCC(=O)N(C(COCc3ccc(C(F)(F)F)cc3)Cc3ccccc3)CC2)cc1 (centres undefined) | -6.7* | 1 | -4 | 0.075
COc1ccc(/C=N/NC(=O)c2csc(-n3nc(C)cc3C(F)(F)F)n2)cc1 | . | -18 | . | 0.09
O=C1CC[C@@H](OCc2ccccc2)CCN1CC[C@H](Sc1ccccc1)c1ccccc1 | . | -22 | . | .
Cc1ccc(C(=O)N/C(=C/c2ccc(-c3ccc([N+](=O)[O-])cc3)o2)C(=O)NCCCN(C)C)cc1 | . | 22 | . | .
COCCSc1ccccc1C(=O)Nc1ccc(S(=O)(=O)N2CCOCC2)cc1 | . | -3 | . | .
O=S(=O)(Cc1ccc(Cl)cc1)N1CCN(Cc2ccc3c(c2)OCO3)CC1 | . | 4 | 21 | .
CSc1ccc(S(=O)(=O)N2c3ccccc3CC2C)cc1 (centres undefined) | . | -11 | . | .
O=C(Cc1cccs1)NNC(=S)NCc1ccco1 | -9.4* | 22 | 11 | 0.078
COc1ccc(-c2nnc3ccc(SCC(=O)NCC4CCCO4)nn23)cc1 (centres undefined) | -6.1* | . | . | 0.07
Cc1cccc(NC(=O)c2nc[nH]c2C(=O)N2CCN(c3ccccc3)CC2)c1 | . | 24 | . | .
C[C@H](NC(=O)c1nc[nH]c1C(=O)N[C@@H](CCCCN)C(=O)OC(C)(C)C)C(=O)OCc1ccccc1 | . | 11 | . | .
O=C1CC(N2CCN(c3ccc(O)cc3)CC2)C(=O)N1Cc1cccs1 (centres undefined) | . | -1 | . | .
COc1ccc(-c2n(CC(=O)OC3CC(C)CCC3C(C)C)c3ccccc3[n+]2C)cc1 (centres undefined) | -1.8* | . | 10 | 0.038*
CC1CCCCC1NC(=O)COC(=O)CNC(=O)c1cccc(F)c1 (centres undefined) | -2.1* | . | 10 | 0.09
COc1ccccc1N1CCN(CC(O)COCCOc2ccc(Br)cc2)CC1 (centres undefined) | . | -15 | 15 | .
CSc1ccccc1NC(=O)c1cc2ncc(Br)cn2n1 | -0.17 | -7 | 6 | .
COc1ccc(S(=O)(=O)N2CCOCC2)cc1NC(=O)CN(C)Cc1c(F)cccc1Cl | -0.37 | -17 | 6 | .
SMILES | ROMK mod | Pf gametocyte | Calb biofilm kill | ROMK hit retest
C=CCN1C(=O)N(c2ccc(F)cc2)C(=O)C1CC(=O)Nc1ccc(Cl)cc1 (centres undefined) | . | 4 | 17 | .
COc1ccccc1C1C([N+](=O)[O-])=CC([N+](=O)[O-])=CN1C (centres undefined) | -5* | -7 | 1 | 0.055*
Cc1cc(C2=NNC(=NC3CC3)SC2)c(C)n1Cc1ccco1 | . | -18 | 11 | .
Cc1c(N/N=C(\C#N)C(=O)c2ccc(Cl)cc2)c(=O)n(-c2ccccc2)n1C | -1.1 | -23 | 26 | .
CCOc1ccc2nc(SCC3CC3(Cl)Cl)[nH]c2c1 (centres undefined) | . | -6 | 15 | .
O=C(O)CCCN1C(=O)/C(=C/c2ccncc2)SC1=S | -2.1 | 15 | 22 | .
CCCCOc1ccccc1Cn1c(=O)oc2ccccc21 | 0.59 | . | . | .
CCCC(=O)N1CCN(Cc2ccc3c(c2)OCO3)CC1 | 0.45 | . | 17 | .
Cc1noc(NS(=O)(=O)c2ccc(N/C=C\C(=O)c3ccc(F)cc3)cc2)c1C | 3.9* | -7 | 12 | 0.083
CCOc1ccc(CC(=O)OCn2nnc3ccccc3c2=O)cc1 | 1.3 | 14 | 14 | .
Cn1cncc1C#Cc1c(C=O)[nH]c2ccccc12 | . | -5 | . | .
COc1ccccc1CNC(=O)C1CC2Cn3c(nc4cc(C)c(C)cc43)C2N1C (centres undefined) | . | -7 | . | .
Clc1ccc(-c2c[n+](Cc3ccc(Br)cc3)c3n2CCCCC3)cc1 | -4.2* | 12 | 20 | 0.075
COc1cc(/C=C(\C#N)c2nc3ccccc3[nH]2)cc(OC)c1O | . | 5 | 21 | 0.038*
Cc1nn(-c2ccccc2)c(N)c1N=Nc1ccccc1 | . | 11 | 23 | .
O=C(c1ccc(CNc2c(N3CCCC3)c(=O)c2=O)cc1)N1CCN(C2CCCCC2)CC1 | 3.7* | . | 16 | 0.085
CC(=O)Nc1ccc(S(=O)(=O)N2CCN(C34CC5CC(CC(C5)C3)C4)CC2)cc1 | -0.82 | 16 | . | .
Cc1cccn2c(=O)c(C=O)c(N3CC(C)OC(C)C3)nc12 (centres undefined) | -0.27 | . | 25 | .
CC(C)(C)C1CC=C2C(C#N)=C(N)C(C#N)(C#N)C(c3cccs3)C2C1 (centres undefined) | -3* | . | . | 0.055*
COc1ccc(-c2oc3ccccc3c2C(=O)OCc2ccccc2OC)cc1 | . | 2 | . | .
Cc1ccc(S(=O)(=O)Oc2ccc(/C=N/NC(=O)c3cccnc3)cc2)cc1 | 0.58 | 8 | 26 | .
Cc1cc(C(C)(C)C)oc1C(=O)N(CC(=O)NC1CCCC1)Cc1ccccc1Cl | . | -15 | . | 0.054*
CC(C)(C)OC(=O)C(Cc1ccc(OC(C)(C)C)cc1)NC(=O)CNC(=O)OCc1ccccc1 (centres undefined) | -2.2* | 18 | 19 | 0.058*
CCOC(=O)/C(C#N)=C\c1cccnc1 | -0.29 | -30 | 10 | .
Cc1ccccc1CNC(=O)CN(c1ccccc1Cl)S(C)(=O)=O | . | 12 | . | .
SMILES | ROMK mod | Pf gametocyte | Calb biofilm kill | ROMK hit retest
COc1ccc(C2C=C(c3ccccc3)Nc3nnnn32)cc1 (centres undefined) | 1.1 | -5 | . | .
Cc1ccn2c(NC(C)(C)C)c(-c3cccs3)nc2c1 | 0.17 | -17 | 12 | .
CCOC(=O)C(Cc1ccccc1)C(=O)NCc1cccnc1 (centres undefined) | . | -3 | . | .
COc1cc(/C=C/C(=O)NC(C)(C)C)ccc1OCc1ccccc1 | -0.45 | . | 12 | .
CCc1cc2c(=O)c(-c3cscn3)coc2cc1O | 2.5* | -24 | . | 0.076
O=C1N/C(=C\c2ccc(O)cc2)C(O)=C1C=NCc1ccccc1 | 2.1* | . | 4 | 0.087
COc1ccc(N2CCN(CC(O)COCCOc3ccc(Br)cc3)CC2)cc1 (centres undefined) | -2.4* | -35 | 10 | 0.058*
COC(=O)N/N=C(\C)c1ccc(Br)cc1 | . | -10 | . | .
CCOC(=O)[C@H]1[C@H]2COc3ccc(Br)cc3[C@@H]2N2C(=O)c3cc(F)c(F)cc3NC(=O)[C@@]12C | . | -10 | . | .
O=C(CNC(=O)c1nc[nH]c1C(=O)N1CCN(c2ccccc2)CC1)OCc1ccccc1 | . | -2 | . | .
O=C(Nc1ccc(-n2cc(Br)cn2)cc1)c1ccncc1 | . | 8 | . | .
Cc1cc(/C=N/NC(=O)c2cccc(F)c2)c(C)n1-c1ccccc1 | 4.8* | -6 | 16 | 0.092
CC1=C(C(=O)OCc2ccccc2)C(/C=C/c2ccccc2)N2C(=O)CCSC2=N1 (centres undefined) | -4.9* | -21 | 14 | 0.083
S=c1nc(C2CC2)[nH]c2ccccc12 | . | -11 | . | .
CC(C)(C)C1=CC(=O)C(=O)C(C(C)(C)C)=C1 | -2.3* | . | 16 | 0.058*
Cc1nc2ccccc2c(=O)n1/N=C/c1ccc2ccccc2c1O | . | . | 23 | 0.076
C[C@]1(C(=O)NCc2cc(F)cc(C(F)(F)F)c2)C=C[C@@H](Cc2ccccc2)N1C(=O)c1ccccc1 | -0.78 | -21 | 7 | .
COc1ccccc1/C=N/N1C(=O)C(CC(=O)Nc2ccc([N+](=O)[O-])cc2OC)SC1=Nc1cccc(C)c1C (centres undefined) | 2.7* | . | 15 | 0.089
